{"source": "ChEMBL document CHEMBL3817796", "about": "“Discovery of Novel 15-Lipoxygenase Activators To Shift the Human Arachidonic Acid Metabolic Network toward Inflammation Resolution” (J Med Chem, 2016)", "key": {"[1]": {"target": "T1, Polyunsaturated fatty acid lipoxygenase ALOX15 (Homo sapiens) (UniProt P16050)", "T1 sequence (whole entry)": "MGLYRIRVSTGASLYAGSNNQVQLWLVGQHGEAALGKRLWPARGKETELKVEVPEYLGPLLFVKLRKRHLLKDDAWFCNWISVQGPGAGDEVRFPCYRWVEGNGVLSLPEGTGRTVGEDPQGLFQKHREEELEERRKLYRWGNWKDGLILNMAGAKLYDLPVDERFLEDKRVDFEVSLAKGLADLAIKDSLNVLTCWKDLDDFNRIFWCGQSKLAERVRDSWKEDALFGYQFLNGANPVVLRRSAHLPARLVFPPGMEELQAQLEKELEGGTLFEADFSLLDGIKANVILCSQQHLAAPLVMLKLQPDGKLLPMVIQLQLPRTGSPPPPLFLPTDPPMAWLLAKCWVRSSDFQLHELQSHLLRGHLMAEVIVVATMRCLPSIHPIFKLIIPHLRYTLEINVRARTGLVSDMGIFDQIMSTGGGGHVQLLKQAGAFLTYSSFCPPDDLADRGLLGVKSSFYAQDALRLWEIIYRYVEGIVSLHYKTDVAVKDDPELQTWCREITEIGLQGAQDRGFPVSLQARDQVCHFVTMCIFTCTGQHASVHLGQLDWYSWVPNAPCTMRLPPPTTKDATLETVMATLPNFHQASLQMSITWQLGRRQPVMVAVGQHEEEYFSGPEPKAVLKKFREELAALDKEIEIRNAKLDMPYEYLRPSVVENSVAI", "test": "Activation of 15-LOX in human whole blood assessed as reduction in TXB2 production at 100 uM pre-incubated for 20 mins before stimulation with LPS and A23187 for 120 mins in presence of 2 uM 5-LOX inhibitor Zileuton by LC-MS/MS method", "assay_type": "tissue-based", "method_in_brief": "(§1)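 Human blood preincubated 20 min at 37 °C with DMSO vehicle or compound in DMSO. LPS added at 100 μg/mL for 24 h at 37 °C, then A23187 at 20 μg/mL final. Samples frozen in liquid nitrogen at time points, lysed by freeze–thaw, with PGB2 internal standard. Analysed by C18 LC-MRM MS, negative ion. Change = control-normalized concentration minus 1, ×100%; 120 min value from AUC.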"}, "[2]": {"target": "T1, Polyunsaturated fatty acid lipoxygenase ALOX15 (Homo sapiens)", "test": "Activation of 15-LOX in human whole blood assessed as LTB4 production at 100 uM pre-incubated for 20 mins before stimulation with LPS and A23187 for 120 mins in presence of 2 uM 5-LOX inhibitor Zileuton by LC-MS/MS method", "assay_type": "tissue-based", "method_in_brief": "as §1"}, "[3]": {"tested_on": "Blood", "test": "Reduction in LTB4 in production in human whole blood at 100 uM pre-incubated for 20 mins before stimulation with LPS and A23187 for 120 mins by LC-MS/MS method", "assay_type": "functional", "parameters": "scale not given: the % may be the effect or the level left", "method_in_brief": "as §1"}, "[4]": {"target": "T1, Polyunsaturated fatty acid lipoxygenase ALOX15 (Homo sapiens)", "test": "Activation of 15-LOX in human whole blood assessed as reduction in LTB4 production at 100 uM pre-incubated for 20 mins before stimulation with LPS and A23187 for 120 mins in presence of 2 uM […] inhibitor Zileuton by LC-MS/MS method", "assay_type": "tissue-based", "method_in_brief": "as §1"}, "[5]": {"target": "T2, Polyunsaturated fatty acid 5-lipoxygenase (Homo sapiens) (UniProt P09917)", "T2 sequence (whole entry)": "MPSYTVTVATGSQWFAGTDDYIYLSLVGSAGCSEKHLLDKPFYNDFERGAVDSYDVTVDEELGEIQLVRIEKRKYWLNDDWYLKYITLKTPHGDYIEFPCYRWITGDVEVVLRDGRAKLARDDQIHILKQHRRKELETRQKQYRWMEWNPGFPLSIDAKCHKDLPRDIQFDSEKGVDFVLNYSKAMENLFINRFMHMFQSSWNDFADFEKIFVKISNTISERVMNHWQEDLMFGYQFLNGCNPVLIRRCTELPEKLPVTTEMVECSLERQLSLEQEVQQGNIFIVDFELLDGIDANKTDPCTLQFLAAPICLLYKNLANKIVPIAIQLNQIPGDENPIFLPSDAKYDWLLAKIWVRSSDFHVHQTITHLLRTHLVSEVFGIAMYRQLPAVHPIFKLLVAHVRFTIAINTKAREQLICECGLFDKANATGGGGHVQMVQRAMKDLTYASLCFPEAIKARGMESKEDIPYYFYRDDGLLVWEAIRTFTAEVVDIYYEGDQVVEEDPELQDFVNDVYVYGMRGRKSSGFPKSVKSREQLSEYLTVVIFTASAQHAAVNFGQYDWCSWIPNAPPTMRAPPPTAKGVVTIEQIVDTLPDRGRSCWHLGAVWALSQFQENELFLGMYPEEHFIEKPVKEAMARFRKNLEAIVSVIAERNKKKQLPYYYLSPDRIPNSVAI", "test": "Inhibition of human 5-LOX expressed in Escherichia coli BL21-DE3 of assessed as reduction in H2DCFDA oxidation at 100 uM using arachidonic acid substrate incubated for 5 mins by fluorescence spectrophotometry", "method_in_brief": "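Human 5-LOX activity followed as AA-driven oxidation of H2DCFDA to fluorescent dichlorofluorescein (ex 500/em 520 nm), recorded for 5 min. Compound handled as in the 15-LOX assay.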"}, "[6]": {"target": "T3, Polyunsaturated fatty acid lipoxygenase ALOX15 (Homo sapiens, UniProt P16050)", "T3 sequence (P16050 whole entry)": "T1 sequence (whole entry)", "test": "Binding affinity to wild-type His6-tagged human 15-LOX expressed in Escherichia coli Rosetta DE3 by SPR assay", "method_in_brief": "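15-LOX amine-coupled to a CM5 chip at 800 RU, 25 °C, in PBS-P pH 7.4. Compound concentrations in 5% DMSO injected serially; regenerated by buffer washing. KD from Hill fit of response units.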"}, "[7]": {"target": "T3, Polyunsaturated fatty acid lipoxygenase ALOX15", "test": "Activation of wild-type His6-tagged human 15-LOX expressed in Escherichia coli Rosetta DE3 assessed as 15-HpETE formation pre-incubated for 1 min before arachidonic acid substrate addition by cell free assay"}, "[8]": {"target": "T1, Polyunsaturated fatty acid lipoxygenase ALOX15 (Homo sapiens)", "test": "Activation of 15-LOX in human whole blood assessed as 13-HODE production at 100 uM pre-incubated for 20 mins before stimulation with LPS and A23187 for 120 mins in presence of 2 uM 5-LOX inhibitor Zileuton by LC-MS/MS method", "assay_type": "tissue-based", "method_in_brief": "as §1"}, "[9]": {"target": "T1, Polyunsaturated fatty acid lipoxygenase ALOX15 (Homo sapiens)", "test": "Activation of 15-LOX in human whole blood assessed as 15-HETE production at 100 uM pre-incubated for 20 mins before stimulation with LPS and A23187 for 120 mins in presence of 2 uM 5-LOX inhibitor Zileuton by LC-MS/MS method", "assay_type": "tissue-based", "method_in_brief": "as §1"}}, "note": "Active and inactive are the calls of the source. The calls are words filed in the database; no cut-off is given here.", "data": [{"smiles": "CN1CCN(CC(=O)N2N=C3/C(=C/c4ccccc4)CCCC3C2c2ccccc2)CC1", "note": "(centres undefined)", "values": [{"measurement": "Activity", "setting": "[1]", "result": "Active"}, {"measurement": "Activity", "setting": "[2]", "result": 54, "unit": "%"}, {"measurement": "Activity", "setting": "[3]", "result": 52, "unit": "%"}, {"measurement": "Activity", "setting": "[4]", "result": "Active"}, {"measurement": "inhibition", "setting": "[5]", "result": "< 5", "unit": "%"}, {"measurement": "Kd", "setting": "[6]", "result": 3.9, "unit": "µM"}, {"measurement": "AC50", "setting": "[7]", "result": 6.8, "unit": "µM"}, {"measurement": "Activity", "setting": "[8]", "result": 67, "unit": "%"}, {"measurement": "Activity", "setting": "[9]", "result": 36, "unit": "%"}]}]}
